We go through nine compounds from ChEMBL document CHEMBL1799978, “Akt-dependent anabolic activity of natural and synthetic brassinosteroids in rat skeletal muscle cells” (J Med Chem, 2011).

Calls of active or inactive are those of the source.

Data set [1] deals with L6. Kind of data set: Increase in protein synthesis in rat L6 cells assessed as [3H]-phenylalanine incorporation at 10 uM after 4 hrs by scintillation counting relative to control. The format is functional. In short, it runs like this:
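L6 myotubes (differentiated in 2% serum) washed with serum-free DMEM. Incubated 4 h with 0.5 μCi/mL [3H]-phenylalanine plus vehicle (0.1% ethanol), compound (0.3–30 μM, or 10 μM), or 6.5 nM IGF-1. Protein precipitated with 5% TCA, dissolved in 0.5 N NaOH, scintillation-counted, normalized to mg protein (BCA). Triplicate; ANOVA/Dunnett.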

In data set [2] the test system is L6. Kind of data set: Decrease in protein degradation in rat L6 cells assessed as release of acid-soluble [3H]-phenylalanine into the media normalized by total protein at 10 uM after 4 hrs by scintillation counting relative to control. It counts as functional. The arrangement: scale not given: the % may be the effect or the level left. In short, it runs like this: (§1)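 L6 myoblasts differentiated 7–9 d in 2% serum into myotubes. Proteins labelled 16 h with 1.5 μCi/mL [3H]-phenylalanine, then washed. Cells treated 4 h in serum-free medium with vehicle (0.1% ethanol), compound (0.3–30 μM; single-point screen 10 μM), or 10 nM insulin. Medium TCA-precipitated and released [3H]-phenylalanine counted, normalized to mg cell protein (BCA). Triplicate; one-way ANOVA with Dunnett's test.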

For data set [3], the system named is L6. Briefly: Cytotoxicity against rat L6 cells up to 30 uM after 24 hrs by MTT assay. It counts as cell-based. Conditions: l6, 24 h. In short, it runs like this: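 Fully differentiated L6 myotubes (myoblasts fused after 7–9 d in 2% serum) treated with compounds up to 30 μM against 0.1% ethanol vehicle. Viability by MTT assay in triplicate, read at 550 nm, alongside cytological observation.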
(Formazan colour is commonly taken as a measure of viable cells.)

Data set [4] concerns L6. Briefly: Activation of Akt phosphorylation at Ser473 in rat L6 cells at 10 uM after 1 hr by Western blot analysis. The format is cell-based. In short, it runs like this: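 Differentiated L6 myotubes exposed to 10 μM compound for 1 h; IGF-1 6.5 nM for 10 min served as positive control. Lysis in ice-cold RIPA with 10 mM NaF, 2 mM orthovanadate, 1 mM PMSF and protease inhibitors, spun 12,000 g 20 min 4°C. Lysates normalized to 50 μg soluble protein, immunoblotted for phospho-Akt (Ser473); stripped blots reprobed for total Akt as loading control; ECL detection.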
On the technique in general: Immunoblotting shows a protein as a band on a membrane.

The subject of data set [5] is L6. Kind of data set: Decrease in protein degradation in rat L6 cells assessed as release of acid-soluble [3H]-phenylalanine into the media normalized by total protein at 0.3 to 20 uM after 4 hrs by scintillation counting relative to control. The format is functional, cell-based. In short, it runs like this:
as §1

Data set [6] concerns L6. Briefly: Decrease in protein degradation in rat L6 cells assessed as release of acid-soluble [3H]-phenylalanine into the media normalized by total protein at 1 uM after 4 hrs by scintillation counting relative to control. It counts as functional. The arrangement: scale not given: the % may be the effect or the level left. The gist of the method: as §1
In data set [7] the test system is NIH3T3. Briefly: Cytotoxicity against mouse NIH/3T3 cells at 0.3 to 30 uM after 24 hrs by MTT assay. It counts as cell-based. The settings on record: nih3t3, 24 h. In short, it runs like this: (§2)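 NIH-3T3 murine fibroblasts grown in DMEM with 10% FBS at 37°C in 5% CO2. Exposed to 0.3–30 μM for 24 h at 37 °C. MTT read at 550 nm. Absorbance expressed relative to vehicle control cells (taken as 100% proliferation). n=6 from repeated experiments.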

Data set [8] concerns Rattus norvegicus. Kind of data set: Upregulation of Adar1d gene expression in Wistar rat at 60 mg/kg, po qd for 24 days by PCR analysis relative to control. The format is functional. The gist of the method:
(§3)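 Male Wistar rats gavaged daily 24 d with 60 mg/kg or vehicle (5% DMSO in corn oil). RNA from pooled (n=5) frozen gastrocnemius samples run on a rat insulin signaling PCR array (84 genes). Fold change computed as 2^(-ΔCt), with a 4-fold threshold.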

The test system of data set [9] is Rattus norvegicus. Briefly: Upregulation of Igfbp1 gene expression in Wistar rat at 60 mg/kg, po qd for 24 days by PCR analysis relative to control. The format is functional. The gist of the method: as §3
The test system of data set [10] is Rattus norvegicus. Kind of data set: Upregulation of Srebf1 gene expression in Wistar rat at 60 mg/kg, po qd for 24 days by PCR analysis relative to control. The format is functional. In short, it runs like this:
as §3

Data set [11] has as its system Rattus norvegicus. Kind of data set: Upregulation of Fbp2 gene expression in Wistar rat at 60 mg/kg, po qd for 24 days by PCR analysis relative to control. It counts as functional. In short, it runs like this: as §3
For data set [12], the system named is Rattus norvegicus. Briefly: Upregulation of Igf2 gene expression in Wistar rat at 60 mg/kg, po qd for 24 days by PCR analysis relative to control. It counts as functional. In short, it runs like this: (§4)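 Gastrocnemius muscle from male Wistar rats dosed orally with 60 mg/kg daily for 24 d, or vehicle. Conventional RT-PCR on individual muscle samples (n=5 per group), duplicate determinations. Compared with control by Student t test.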

Data set [13] deals with Rattus norvegicus. Kind of data set: Effect on Eif2b1 gene expression in Wistar rat at 60 mg/kg, po qd for 24 days by PCR analysis relative to control. It counts as functional, organism-based. The arrangement: dose 60 mg/kg. The gist of the method: as §3
In data set [14] the test system is Rattus norvegicus. Briefly: Induction of Myod1 mRNA expression in Wistar rat at 60 mg/kg, po qd for 24 days by RT-PCR analysis relative to control. The format is functional. In short, it runs like this: as §4
The test system of data set [15] is Rattus norvegicus. Kind of data set: Induction of Myf5 mRNA expression in Wistar rat at 60 mg/kg, po qd for 24 days by RT-PCR analysis relative to control. The format is functional. The gist of the method: as §4
Data set [16] has as its system Rattus norvegicus. Briefly: Induction of Myf6 mRNA expression in Wistar rat at 60 mg/kg, po qd for 24 days by RT-PCR analysis relative to control. The format is functional. In short, it runs like this:
as §4

Data set [17] concerns Rattus norvegicus. Briefly: Induction of Myog mRNA expression in Wistar rat at 60 mg/kg, po qd for 24 days by RT-PCR analysis relative to control. It counts as functional. The gist of the method:
as §4

The test system of data set [18] is Rattus norvegicus. Briefly: Anabolic effect in Wistar rat assessed as increase in lean body mass at 60 mg/kg, po qd for 24 days. The format is functional.
The test system of data set [19] is Rattus norvegicus. Kind of data set: Anabolic effect in Wistar rat assessed as increase in limb grip strength at 60 mg/kg, po qd for 24 days. It counts as functional, organism-based. The arrangement: dose 60 mg/kg.
Data set [20] has as its system L6. Kind of data set: Increase in protein synthesis in rat L6 cells assessed as [3H]-phenylalanine incorporation at 0.3 to 30 uM after 4 hrs by scintillation counting relative to control.
The subject of data set [21] is NIH3T3. Briefly: Cytotoxicity against mouse NIH/3T3 cells after 24 hrs by MTT assay. It counts as cell-based. The settings on record: NIH3T3, 24 h. The gist of the method:
as §2

Take `CC[C@@H](C(C)C)[C@H](O)[C@@H](O)[C@@H](C)[C@H]1CC[C@H]2[C@@H]3CC(=O)N[C@H]4C[C@H](O)[C@H](O)C[C@]4(C)[C@H]3CC[C@]12C`: the Activity in the data set on L6 [1] was 3%; in the data set with L6 [2], -14%; in the data set on L6 [3], “Non-toxic”. In addition, in the data set with L6 [4], the result was Active.

Turning to `CC[C@@H](C(C)C)[C@H](O)[C@@H](O)[C@@H](C)[C@H]1CC[C@H]2[C@@H]3COC(=O)[C@H]4C[C@H](O)[C@H](O)C[C@]4(C)[C@H]3CC[C@]12C`, the Activity was 37% in the data set with L6 [1]; -24% in the data set on L6 [2]; “Dose-dependent effect” with L6 [5]; 8.2% in the data set on L6 [6]; “Non-toxic” with L6 [3]; “Non-toxic” with NIH3T3 [7]. In addition, the Activity is given as 14.2% in the data set on Rattus norvegicus [18] and 36.9% in the data set with L6 [20]. Besides, the result with L6 [4] and in the data set with Rattus norvegicus [19] was Active. In addition, the “fold change (FC)” value is 6.5 in the data set on Rattus norvegicus [8]; 2.5 with Rattus norvegicus [9]; 2.5 with Rattus norvegicus [10]; 4.5 with Rattus norvegicus [11]; 1.4 with Rattus norvegicus [12]; 2.1 in the data set with Rattus norvegicus [14]. For the same compound, the results for the “fold change (FC)” value in the data set on Rattus norvegicus [15], with Rattus norvegicus [16] and in the data set on Rattus norvegicus [17] were 1.3, 1.3 and 1.7, respectively. The result with Rattus norvegicus [13] was inactive.

With `CC[C@@H](C(C)C)[C@@H](O)[C@H](O)[C@@H](C)[C@H]1CC[C@H]2[C@@H]3COC(=O)[C@H]4C[C@H](O)[C@H](O)C[C@]4(C)[C@H]3CC[C@]12C`, the Activity in the data set with L6 [1] was 13%; in the data set on L6 [2] it was -15%; in the data set with L6 [3] it was “Non-toxic”. The result in the data set with L6 [4] was Active.

As to `CC[C@@H](C(C)C)[C@H](O)[C@@H](O)[C@@H](C)[C@H]1CC[C@H]2[C@@H]3CC(=O)[C@H]4C[C@H](F)CC[C@]4(C)[C@H]3CC[C@]12C`, the Activity with L6 [1] was 23%; in the data set on L6 [2], -16%; with L6 [3] it was “Non-toxic”; in the data set with NIH3T3 [7], “Toxic”. In the data set on L6 [4], the result was Active.

As to `CC[C@@H](C(C)C)[C@H](O)[C@@H](O)[C@@H](C)[C@H]1CC[C@H]2[C@@H]3CNC(=O)[C@H]4C[C@H](O)[C@H](O)C[C@]4(C)[C@H]3CC[C@]12C`, the Activity is listed as 21% in the data set with L6 [1], -1% with L6 [2] and “Non-toxic” with L6 [3]. Further, 12.5 µM corresponded to half-maximal inhibition in the data set on NIH3T3 [21] (IC50). Moreover, in the data set on L6 [4], the outcome was Active.

`CC[C@H](C(C)C)[C@H](O)[C@@H](O)[C@@H](C)[C@H]1CC[C@H]2[C@@H]3COC(=O)[C@H]4C[C@H](F)CC[C@]4(C)[C@H]3CC[C@]12C`: the Activity in the data set with L6 [1] is given as 25%; with L6 [2], -21%; in the data set on L6 [3], “Non-toxic”; in the data set with NIH3T3 [7], “Toxic”. Also, the outcome in the data set on L6 [4] was Active.

With `CC[C@@H](C(C)C)[C@H](O)[C@@H](O)[C@@H](C)[C@H]1CC[C@H]2[C@@H]3CC(=O)[C@H]4C[C@H](O)[C@H](O)C[C@]4(C)[C@H]3CC[C@]12C`, the Activity in the data set on L6 [1] was 41%; in the data set on L6 [2], -23%; in the data set with L6 [5], “Dose-dependent effect”; in the data set with L6 [6], 8.7%; with L6 [3] it was “Non-toxic”; in the data set with NIH3T3 [7], “Non-toxic”. For the same compound, the Activity in the data set on L6 [20] is 40.7%. In addition, in the data set with L6 [4], the outcome was Active.

Consider `CC(C)[C@@H](C)[C@@H](O)[C@H](O)[C@@H](C)[C@H]1CC[C@H]2[C@@H]3COC(=O)[C@H]4C[C@H](O)[C@H](O)C[C@]4(C)[C@H]3CC[C@]12C`, for which the Activity was 12% in the data set on L6 [1], -7% in the data set with L6 [2] and “Non-toxic” in the data set on L6 [3]. In the data set on L6 [4], the result was Active.

Regarding `CC(C)[C@@H](C)[C@H](O)[C@@H](O)[C@@H](C)[C@H]1CC[C@H]2[C@@H]3COC(=O)[C@H]4C[C@H](O)[C@H](O)C[C@]4(C)[C@H]3CC[C@]12C`, the Activity in the data set with L6 [1] was 4%; in the data set on L6 [2], -6%; in the data set on L6 [3], “Non-toxic”. The outcome in the data set with L6 [4] was Active.
